Like-named read-outs stand apart in the source and are kept apart here.
What was measured:
normal rats [1] = assay: Food intake and body weight during 6-day CB1 antagonist infusion in lean rats; assay type: in vivo, rat; conditions: 6 days; for body weight / food intake: lean rats
In short: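 Rats on standard chow received test compound for 6 days, either 3 or 5 μg/rat per day icv or 5 μg/rat per day s.c. Both routes used osmotic minipumps. Vehicle was isotonic saline with 0.3% Tween 80. Icv cannula placement was checked by drinking response to icv angiotensin II (5 ng/μl). Vehicle pair-fed rats got the treated group's daily intake before dark onset. Food intake and body weight were recorded daily. n=5–7, means ± SE.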

DIO rats [2] = assay type: in vivo, rat; conditions: 6 days
DIO rats [3] = assay: Plasma measurements after central or global CB1 blockade in DIO rats; assay type: in vivo; conditions: Central CB1 blockade, icv 5 μg/rat per day, 6 days, mean ± SE
In short: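 Diet-induced obese rats (45% high-fat diet, 8 weeks) got test compound 5 μg/rat per day icv for 6 days, alongside vehicle and pair-fed controls. Plasma glucose was measured by the glucose oxidase method, and nonesterified fatty acids by commercial kit. Corticosterone and insulin were measured by double-antibody radioimmunoassay. Means ± SE.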

[4] = assay type: in vivo, mice (C57BL/6J; conditions: male, C57BL/6J, mouse, ip, 10 mg/kg
DIO rats [5] = assay: Triglyceride content in epididymal WAT and plasma of DIO rats; assay type: in vivo, rat; conditions: 6 days
In short: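 Diet-induced obese rats received test compound for 6 days, either 5 μg/day icv by minipump or 10 mg/kg per day i.p., alongside vehicle and pair-fed groups. Lipids were extracted from epididymal WAT. After the organic solvent was evaporated, triglyceride was measured enzymatically in duplicate. Plasma triglyceride was measured by commercial kit. n=5–7, means ± SE.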

normal rats [6] = assay: Quantitative RT-PCR of lipid metabolism enzymes in WAT and liver of lean rats; assay type: in vivo, rat; conditions: 6 days
In short: (§1)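 Lean or diet-induced obese rats received 6-day treatment with vehicle and pair-fed controls. Epididymal WAT and liver were freeze-clamped and kept at −80°C. Real-time qPCR used SYBR Green, ~70 ng template cDNA and primers at 0.5 μmol/l final. Relative levels came from a standard curve and were normalised to ribosomal protein S29 in WAT and cyclophilin A in liver. n=5–7, means ± SE.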

DIO rats [7] = assay type: in vivo, rat
In short: as §1

DIO rats [8] = assay type: in vivo, rat; conditions: 6 days; remark: listed apart in the source
In short: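 Male Sprague-Dawley rats were fed a 45% high-fat diet for 8 weeks, then given vehicle or test compound for 6 days, with a vehicle pair-fed group. They were fasted overnight and anaesthetised with pentobarbital 50 mg/kg i.p. Clamps were run basal and insulin-stimulated (200 mU/ml) with D-[U-14C]glucose infusion (5 μCi/ml). A 2-deoxy-D-[1-3H]glucose bolus (30 μCi/rat) followed, and tissue 2-DG-6-P gave a utilisation index in ng/min/mg. n=5–7.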

[9] = tested on: diet-induced obese (DIO) mice; conditions: cited from earlier work
Zucker rats = conditions: cited from earlier work
[10] = tested on: isolated soleus muscle of ob/ob mice; conditions: cited from earlier work
rat = conditions: acute intracerebroventricular injection, 3 μg/rat per day; cited from earlier work
obese Zucker rats = conditions: 30 mg/kg, 8 weeks; cited from earlier work
CB1 receptor = conditions: by reducing food intake and increasing energy expenditure and fat oxidation; cited from earlier work
[11] = intracerebroventricular 3 μg/rat per day
[12] = intracerebroventricular 5 μg/rat per day
[13] = peripheral 5 μg/rat per day via subcutaneous minipumps
[14] = normal rats, icv 5 μg/day, similar in vehicle pair-fed group
[15] = ip 10 mg/kg, 6 days, independent of hypophagia

Compound: Cc1c(C(=O)NN2CCCCC2)nn(-c2ccc(Cl)cc2Cl)c1-c1ccc(Cl)cc1 [SR141716, Rimonabant]
- body weight (normal rats [1]; [11]): no effect
- food intake (normal rats [1]; [11]): no effect
- body weight (normal rats [1]; [12]): loss of body weight
- body weight (normal rats [1]; [13]): unable to detect changes
- food intake (normal rats [1]; [13]): unable to detect changes
- decrease in food intake (normal rats [1]; normal rats, intracerebroventricular 5 μg/rat per day): 17%
- decrease in food intake (DIO rats [2]; [12]): 31%
- body weight (DIO rats [2]; intracerebroventricular 5 μg/rat per day, mimicked by pair feeding): loss of body weight
- decrease in food consumption (DIO rats [2]; intraperitoneal 10 mg/kg per day, P < 0.01): 40%
- Corticosterone (plasma) (DIO rats [3]): 59.77 ± 7.26 ng/mL
- Glucose (plasma) (DIO rats [3]): 3.78 ± 0.12 mmol/L
- Insulin (plasma) (DIO rats [3]): 0.58 ± 0.12 ng/mL
- Nonesterified fatty acids (plasma) (DIO rats [3]): 0.66 ± 0.13 mmol/L
- Cmax ([4]; brain): 1010 ± 384 ng/g
- concentration at 25.1 h ([4]; brain): 186 ± 37.5 ng/g
- half-life ([4]; brain): 9.44 h
- Cmax ([4]; serum): 258 ± 58.9 ng/mL
- concentration at 25.1 h ([4]; serum): 20.5 ± 9.25 ng/mL
- half-life ([4]; serum): 6.33 h
- triglyceride levels in WAT (DIO rats [5]; icv 5 μg/day): did not modify
- triglyceride levels in plasma (DIO rats [5]; icv 5 μg/day): did not modify
- WAT triglyceride content (DIO rats [5]; ip 10 mg/kg, not observed in vehicle pair-fed group): decreased
- WAT mRNA expression of lipid metabolism enzymes (normal rats [6]; lean rats, 5 μg/rat per day given peripherally): no change
- liver gene expression of key enzymes regulating triglyceride metabolism (normal rats [6]; lean rats, icv 5 μg/day): No significant difference
- WAT expression of CPT-1 (normal rats [6]; [14]): increased
- WAT expression of genes promoting lipogenesis and triglyceride storage (FAS, SCD-1, ACCα, LPL) (normal rats [6]; [14]): markedly reduced
- expression of hormone-sensitive lipase and adipose triglyceride lipase (DIO rats [7]; WAT, drug treatment (data not shown)): not modified
- WAT CPT-1 expression (DIO rats [7]; icv 5 μg/day, 6 days): trend toward an increase
- WAT SCD-1 expression (DIO rats [7]; icv 5 μg/day, 6 days, also present in pair-fed group): decrease
- liver SCD-1 expression (DIO rats [7]; icv 5 μg/day, 6 days, similar decrease in vehicle pair-fed animals): decreased
- liver gene expression of lipid metabolism enzymes (DIO rats [7]; ip 10 mg/kg, 6 days): No modification
- liver expression of glucose-6-phosphatase (DIO rats [7]; ip 10 mg/kg, 6 days, also in vehicle pair-fed group): marked decrease
- WAT CPT-1 expression (DIO rats [7]; [15]): increase
- WAT SCD-1 expression (DIO rats [7]; [15]): decrease
- overall insulin sensitivity (DIO rats [8]; icv 5 μg/day): failed to elicit any change
- glucose infusion rate (GIR) (DIO rats [8]; icv 5 μg/day, vs vehicle): identical
- glucose uptake in skeletal muscle and WAT (DIO rats [8]; icv 5 μg/day, vs vehicle): identical
- hepatic glucose production (HGP) (DIO rats [8]; icv 5 μg/day, vs vehicle): identical
- overall insulin sensitivity (DIO rats [8]; ip 10 mg/kg): enhanced
- hepatic glucose production (HGP) (DIO rats [8]; ip 10 mg/kg, comparable in vehicle pair-fed rats): suppressed
- glucose utilization by adipose tissue (DIO rats [8]; ip 10 mg/kg, food-independent effect): increased
- glucose infusion rate (GIR) (DIO rats [8]; ip 10 mg/kg, similar increase in vehicle pair-fed group): higher
- body weight [9]: maintained reduction
- food intake [9]: transient suppression
- body weight (Zucker rats): maintained reduction
- food intake (Zucker rats): transient suppression
- glucose uptake [10]: increases
- food intake (rat): decreases
- hepatic lipid metabolism (obese Zucker rats): food intake–independent effect

Compound: C[C@H](NC(=O)C(C)(C)Oc1ccc(C(F)(F)F)cn1)[C@@H](Cc1ccc(Cl)cc1)c1cccc(C#N)c1 [taranabant]
- body weight (CB1 receptor): weight loss

From publication PMC2570394 (Diabetes, 2008)
